Data set [1] relates to KCL-22 (chronic myeloid leukemia in blast crisis). The data set can be described thus: Dark cytotoxicity, Trypan blue exclusion test. Format: cell-based, human.
Data set [2] deals with human normal leukocytes (HNL). The data set can be described thus: Cytotoxicity on normal cells, trypan blue exclusion assay. It is filed as cell-based.
The test system of data set [3] is KCL-22 cell line. Nature of the data set: Comet assay. Format: cell-based, human. The conditions noted are these: for % DNA in tail, Mean ± S.E.M. / % DNA in tail, Median / L/H, Mean ± S.E.M. / L/H, Median / OTM, Mean ± S.E.M. / OTM, Median: KCL-22. In outline: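 KCL-22 cells were treated 24 h after seeding for 2 h at three concentrations of test compound, with untreated cells as control. Cells were embedded in 0.5% low-melting agarose on slides precoated with 1% agarose and lysed 1 h at 4 °C (2.5 M NaCl, 100 mM EDTA, 10 mM Tris, 1% Triton X-100, pH 10). DNA was unwound 40 min (300 mM NaOH, 1 mM EDTA, pH >13), then electrophoresed at 4 °C for 25 min at 25 V, 300 mA. Slides were neutralised with 0.4 M Tris pH 7.5, stained with 20 μg/mL ethidium bromide, and ≥150 cells scored (50 per triplicate slide). Analysis was by Mann–Whitney test.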

The test system of data set [4] is KCL-22 cell line. Nature of the data set: Flow cytometric cell cycle analysis. It is filed as cell-based, human. In outline: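 KCL-22 cells were exposed 24 h after seeding to three concentrations of test compound for 48 h. About 10^6 cells were fixed by dropwise addition of cold 70% ethanol on vortex, held overnight at 4 °C, and stored at −20 °C for up to a week. Cells were then washed twice in PBS and stained 30 min with 0.1 mg/mL RNase and 0.05 mg/mL propidium iodide. DNA content was read by flow cytometry, with doublets excluded by FSC/SSC. Phases were fitted with the Dean–Jett–Fox model.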

Data set [5] can be described thus: Lipophilicity by thin-layer chromatographic retention factor Rf. The conditions noted are these: silica, 1:1:8 KNO3-saturated H2O:H2O:CH3CN. Format: physicochemical.
For data set [6], the system named is HeLa, HEP-3B, LN-308, MCF-7 and KCL-22 human cancer cell lines. Nature of the data set: Dose-dependent cytotoxicity curves in five cancer cell lines. It is filed as cell-based. The conditions noted are these: Fig. 3.
The subject of another data set is HeLa cell line. The data set can be described thus: Cytokinesis block micronucleus.
Data set [7] deals with KCL-22 cells. Nature of the data set: Photo-induced cytotoxicity, vital dye exclusion test. It is filed as cell-based, human. In outline:
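After 24 h in glass vials, KCL-22 cells were preincubated 30 min with free-base porphyrin (distilled water) at various concentrations. They were then irradiated 25 min with a tungsten lamp (30 mW/cm2, 28,000 lx) through a 600–900 nm glass filter and incubated a further 48 h. Viable cells were counted by vital dye exclusion. Controls were dark-kept treated cultures and illuminated untreated cultures; Chlorin e6 was the positive control. IC50 came from dose–response curves, mean ± S.E.M.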

The subject of data set [8] is KCL-22 cells. Nature of the data set: Dark toxicity of photosensitizers, vital dye exclusion test. It is filed as cell-based, human. The conditions noted are these: for IC50: read-out: IC50 (μM) ± S.E.M. Under dark. The gist of the method:
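KCL-22 cells were grown in RPMI-1640 with 10% FBS, 2 mM L-glutamine and penicillin/streptomycin at 37 °C, then seeded in glass vials for 24 h. Free-base porphyrin in distilled water was added at various concentrations, and cells were kept in the dark without illumination for 48 h. Viable cells were counted by vital dye exclusion, with viability as % of intact control. IC50 came from dose–response curves, mean ± S.E.M. of at least three experiments.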

Data set [9] deals with KCL-22 cells. The conditions noted are these: read-out: IC50 (μM) ± S.E.M. Photo-induced; KCL-22, illumination; cited from earlier work.
The test system of data set [10] is KCL-22 cells. The conditions noted are these: read-out: IC50 (μM) ± S.E.M. Under dark; KCL-22, dark; cited from earlier work.
In a further data set the test system is HeLa (cervix carcinoma). Nature of the data set: Dark cytotoxicity, Trypan blue exclusion test. It is filed as cell-based, human. The conditions noted are these: read-out: IC50 (μM) ± S.E.M. HeLa, 48 h incubation. In outline:
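HeLa cells were grown in DMEM with 10% FBS, 2 mM L-glutamine and penicillin/streptomycin at 37 °C. They were seeded at 0.5 × 10^6/mL in glass vials, given 24 h, then exposed for 48 h in the dark to test compound in distilled water at various concentrations. Cells were trypsinised, stained 5–15 min with 0.4% Trypan blue and counted by hemocytometer. […] IC50 was derived from at least three experiments, mean ± S.E.M.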

In data set [11] the test system is KCL-22 (chronic myeloid leukemia in blast crisis). The conditions noted are these: read-out: IC50 (μM) ± S.E.M. KCL-22, dark; cited from earlier work.

Read-outs that look alike come from different tables or passages of the source. Marks after values point to notes of the source that are not given here.

This is an account of results in article PMC4527612 (Journal of inorganic biochemistry, 2014).

As usually defined, the IC50 is the concentration needed to halve the response being measured.

Turning to `C=CC[n+]1ccc(-c2c3nc(c(-c4cc[n+](CC=C)cc4)c4ccc([n-]4)c(-c4ccc(OCCCCCCCCCCCCCCCC)c(OC)c4)c4nc(c(-c5cc[n+](CC=C)cc5)c5ccc2[n-]5)C=C4)C=C3)cc1.O=[N+]([O-])[O-].O=[N+]([O-])[O-].O=[N+]([O-])[O-].[Ag+2]` [AgTriAll4PyMVanC16P, 5-Mono(3′-methoxy-4′-hexadecyloxyphenyl)-10,15,20-tri(4′-N-allylpyridyl) porphinato Ag(II) trinitrate], in data set [1] (KCL-22, dark), the “fold enhancement of cytotoxicity on metallation of H2TriAll4PyMVanC16P” value came to 5 fold. Further, the “toxicity on normal cells (HNL) as compared to cisplatin” value in data set [2] (HNL, trypan blue exclusion) was “significantly less toxic”. The “toxicity towards cancer (KCL-22) versus normal (HNL) cells” value in data set [2] (although not significant) is on record as “higher towards cancer versus normal cells”. Further, the “% DNA in tail, Mean ± S.E.M.” value with KCL-22 cell line [3] (concentration IC50, 2 h) came out at 9.36 ± 0.68%; with KCL-22 cell line [3] (concentration IC50/5, 2 h) it was 3.10 ± 0.20%; in the data set with KCL-22 cell line [3] (concentration IC50/20, 2 h) it was 1.74 ± 0.14%. Besides, the “% DNA in tail, Median” value with KCL-22 cell line [3] (concentration IC50, 2 h) is 7.14 ^* %; in the data set on KCL-22 cell line [3] (concentration IC50/5, 2 h), 3.11 ^* %; in the data set on KCL-22 cell line [3] (concentration IC50/20, 2 h), 1.74%. The “L/H, Mean ± S.E.M.” value in the data set on KCL-22 cell line [3] (concentration IC50, 2 h) came to 1.34 ± 0.01; with KCL-22 cell line [3] (concentration IC50/5, 2 h), 1.12 ± 0.01; in the data set on KCL-22 cell line [3] (concentration IC50/20, 2 h), 1.08 ± 0.00. In addition, the “L/H, Median” value is 1.32 ^* in the data set on KCL-22 cell line [3] (concentration IC50, 2 h); 1.12 ^* in the data set on KCL-22 cell line [3] (concentration IC50/5, 2 h); 1.07 in the data set on KCL-22 cell line [3] (concentration IC50/20, 2 h). Also, the “OTM, Mean ± S.E.M.” value with KCL-22 cell line [3] (concentration IC50, 2 h) amounted to 5.63 ± 0.42; in the data set with KCL-22 cell line [3] (concentration IC50/5, 2 h), 1.42 ± 0.08; in the data set on KCL-22 cell line [3] (concentration IC50/20, 2 h), 0.93 ± 0.06. Moreover, the “OTM, Median” value with KCL-22 cell line [3] (concentration IC50, 2 h) is recorded as 4.12 ^*; in the data set on KCL-22 cell line [3] (concentration IC50/5, 2 h) it was 1.14 ^*; in the data set on KCL-22 cell line [3] (concentration IC50/20, 2 h), 0.58. In addition, the “DNA damage (Comet assay)” value in the data set with KCL-22 cell line [3] (concentrations IC50/5 and IC50, KCL-22, 2 h after application) is on record as “induce the breakage of DNA molecule”; in the data set on KCL-22 cell line [3] (low (IC50/20) concentration, KCL-22, 2 h), “no effect”. The “number of cells in G2 phase” value in the data set with KCL-22 cell line [4] (KCL-22, 48 h) is “not changed”. Further, the S-phase cell number entry in the data set on KCL-22 cell line [4] (KCL-22, IC50/2, IC50, IC60, 48 h) is reported as “significantly increased”. Besides, the “cells in G1 phase” value in the data set on KCL-22 cell line [4] (KCL-22, IC50 or IC60 concentration, 48 h) is reported as “statistically significant reduction”. Also, in data set [5], the “lipophilicity, TLC retention factor Rf, compared to tetracationic analog” value is listed as “gained significantly in lipophilicity”. Besides, in data set [6], the “concentration at which toxicity starts” value is reported as ~ 1 μM. Moreover, the “MN (micronucleus) formation in binucleate cells” value in the data set with HeLa cell line (all concentrations applied, from IC50/5 to IC60, HeLa) was “did not induce MN formation”. The “CBPI (cytokinesis block proliferation index)” value was 1.33 ± 0.002 with HeLa cell line (concentration IC50, HeLa); 1.37 ± 0.004 in the data set on HeLa cell line (concentration IC50/2, HeLa, listed as Ag porphyrin); “no effect” in the data set with HeLa cell line (concentration IC50/2, HeLa, listed as Amphiphilic Ag porphyrin); 1.42 ± 0.034 with HeLa cell line (concentration IC50/5, HeLa, listed as Ag porphyrin); “no effect” in the data set with HeLa cell line (concentration IC50/5, HeLa, listed as Amphiphilic Ag porphyrin); 1.20 ± 0.002 in the data set with HeLa cell line (concentration IC60, HeLa). In addition, the “CBPI, % of negative control” value in the data set with HeLa cell line (concentration IC50, HeLa) is 91%; in the data set with HeLa cell line (concentration IC50/2, HeLa), 94%; in the data set on HeLa cell line (concentration IC50/5, HeLa), 97%; in the data set with HeLa cell line (concentration IC60, HeLa), 82%.
Consider `C=Cc1c(C)c2cc3nc(c(CC(=O)O)c4[nH]c(cc5nc(cc1[nH]2)C(C)=C5CC)c(C)c4C(=O)O)[C@@H](CCC(=O)O)[C@@H]3C` [Chlorin e6, reference compound], for which the IC50 in the data set with KCL-22 cells [7] (Homo sapiens, KCL-22, read-out: IC50 (μM) ± S.E.M. Photo-induced) was 4 ± 0.2 µM; in the data set with KCL-22 cells [8] (Homo sapiens, KCL-22, 48 h), over 50 µM.
For `C=CC[n+]1ccc(-c2c3nc(c(-c4cc[n+](CC=C)cc4)c4ccc([nH]4)c(-c4ccc(OCCCCCCCCCCCCCCCC)c(OC)c4)c4nc(c(-c5cc[n+](CC=C)cc5)c5ccc2[nH]5)C=C4)C=C3)cc1.[Br-].[Br-].[Br-]` [H2TriAll4PyMVanC16P, 5-Mono(3′-methoxy-4′-hexadecyloxyphenyl)-10,15,20-tri(4′-N-allylpyridyl) porphine tribromide], the “fold by which IC50 upon illumination is lower than IC50 under the dark” value in the data set with KCL-22 cells [7] (KCL-22) is listed as “more than 35 fold”. In addition, the “fold more phototoxic than Chlorin e6” value in the data set with KCL-22 cells [7] (KCL-22, illumination) came to 5 fold. The “fold increase in cytotoxicity over tetracationic analog H2TAll4PyP” value in the data set on KCL-22 cells [8] (KCL-22, dark) is given as “more than 60 fold”. For the same compound, the IC50 with KCL-22 cells [8] (KCL-22, dark, 48 h) was found to be 25 ± 2 µM. Also, in data set [5], the “lipophilicity, TLC retention factor Rf, compared to tetracationic analog” value is given as “gained dramatically in lipophilicity”.
As for `C=CC[n+]1ccc(-c2c3nc(c(-c4cc[n+](CC=C)cc4)c4ccc([nH]4)c(-c4cc[n+](CC=C)cc4)c4nc(c(-c5cc[n+](CC=C)cc5)c5ccc2[nH]5)C=C4)C=C3)cc1` [H2TAll4PyP, 5,10,15,20-tetra(4′-N-allylpyridyl)porphyrin tetrabromide], the IC50 was 50 µM in the data set with KCL-22 cells [9] and over 1600 µM in the data set with KCL-22 cells [10].
Turning to `N.N.[Cl][Pt][Cl]` [Cisplatin, cisplatin, reference compound], the “concentration at which toxicity starts” value in [6] is ~ 0.2 μM.
Turning to “5,10,15,20-tetra(4′-N-allylpyridyl)porphinato Ag(II) tetranitrate [AgTAll4PyP]”, the IC50 with HeLa (cervix carcinoma) was 26 ± 2.4 µM; in [11], 2.5 ± 1.1 µM.
`O=[N+]([O-])[O-].[Ag+]` [Silver nitrate]: in [1] (at up to 20 μM concentration, data not shown), the “toxicity on KCL-22 cell line” value is recorded as “no toxicity”.
